From ChEMBL document CHEMBL3425427, “Pyrido[4,3-e][1,2,4]triazolo[4,3-a]pyrazines as Selective, Brain Penetrant Phosphodiesterase 2 (PDE2) Inhibitors” (ACS Med Chem Lett, 2015)
≈ marks a conversion by molar mass, not a printed value. One block for each compound: values may come before it. Calls of active or inactive are those of the source. The rule behind the calls is not given here.

Tests used:
[1] = Clearance in Sprague-Dawley rat at 2.5 mg/kg, iv; assay type: ADME, organism-based; parameters: dose 2.5 mg/kg, route intravenous; conditions: in vivo
Procedure, shortened: (§1)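 Male Sprague-Dawley rats, fed; n = 3 per time point. Dosed 2.5 mg/kg i.v. or 10 mg/kg p.o.; plasma PK parameters derived from both routes.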

[2] = AUC (0 to infinity) in Sprague-Dawley rat at 2.5 mg/kg, iv; assay type: ADME, organism-based; parameters: dose 2.5 mg/kg, route intravenous, time infinity; conditions: plasma
[3] = Cmax in Sprague-Dawley rat at 10 mg/kg, po; assay type: ADME, organism-based; parameters: dose 10 mg/kg, route oral; conditions: in vivo; procedure, shortened: as §1
[4] = Tmax in Sprague-Dawley rat at 10 mg/kg, po; assay type: ADME, organism-based; parameters: dose 10 mg/kg, route oral; conditions: in vivo; procedure, shortened: as §1
[5] = Half life in Sprague-Dawley rat at 10 mg/kg, po; assay type: ADME, organism-based; parameters: dose 10 mg/kg, route oral; conditions: in vivo; procedure, shortened: as §1
[6] = AUC (0 to infinity) in Sprague-Dawley rat at 10 mg/kg, po; assay type: ADME, organism-based; parameters: time infinity, dose 10 mg/kg, route oral; conditions: plasma
[7] = Oral bioavailability in Sprague-Dawley rat at 10 mg/kg; assay type: ADME, organism-based; conditions: in vivo; procedure, shortened: as §1
[8] = Unbound fraction in Sprague-Dawley rat brain homogenates at 10 mg/kg, sc after 5 hrs at 37 degC by rapid equilibrium dialysis; assay type: ADME, organism-based; parameters: dose 10 mg/kg, route subcutaneous; conditions: brain homogenate
Procedure, shortened: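 Unbound fraction measured in rat brain homogenate by rapid equilibrium dialysis, 5 h incubation at 37 °C.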

[9] = Drug level in Sprague-Dawley rat brain homogenates at 10 mg/kg, sc after 1 hr; assay type: ADME, organism-based; parameters: dose 10 mg/kg, route subcutaneous; conditions: read-out: Drug uptake
Procedure, shortened: (§2)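 Fed male Sprague-Dawley rats, n = 2 per time point, given 10 mg/kg s.c. in 20% HPβCD at pH 3.5−4. Brain and plasma levels taken 1 h after dosing; brain-to-plasma ratio computed from these.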

[10] = Ratio of drug level in brain to plasma of Sprague-Dawley rat at 10 mg/kg, sc after 1 hr; assay type: ADME, organism-based; parameters: dose 10 mg/kg, route subcutaneous; conditions: read-out: BPR; procedure, shortened: as §2
[11] = Solubility in pH 7.4 buffer; assay type: physicochemical
[12] = Solubility in pH 3.9 buffer with 20% HPbetaCD; assay type: physicochemical
[13] = Dissociation constant, pKa of the compound; assay type: physicochemical
[14] = target: Dual specificity calcium/calmodulin-dependent 3',5'-cyclic nucleotide phosphodiesterase 1A (Homo sapiens, UniProt P54750); experiment: Inhibition of human PDE1A by scintillation proximity assay
Sequence of Dual specificity calcium/calmodulin-dependent 3',5'-cyclic nucleotide phosphodiesterase 1A (P54750 whole entry): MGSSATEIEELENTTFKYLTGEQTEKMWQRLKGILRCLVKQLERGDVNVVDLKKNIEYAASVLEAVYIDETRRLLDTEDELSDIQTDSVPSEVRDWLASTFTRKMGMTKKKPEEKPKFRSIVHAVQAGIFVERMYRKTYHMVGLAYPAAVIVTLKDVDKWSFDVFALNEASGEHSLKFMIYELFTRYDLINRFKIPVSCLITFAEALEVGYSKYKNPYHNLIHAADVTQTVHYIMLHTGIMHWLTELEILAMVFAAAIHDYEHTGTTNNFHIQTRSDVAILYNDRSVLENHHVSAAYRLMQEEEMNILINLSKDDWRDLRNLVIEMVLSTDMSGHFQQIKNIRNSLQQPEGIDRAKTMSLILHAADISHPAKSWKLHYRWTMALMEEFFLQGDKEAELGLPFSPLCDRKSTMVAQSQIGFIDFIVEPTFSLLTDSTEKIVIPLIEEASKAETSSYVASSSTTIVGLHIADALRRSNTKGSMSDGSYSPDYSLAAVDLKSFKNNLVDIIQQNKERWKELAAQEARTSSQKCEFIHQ

[15] = target: cGMP-inhibited 3',5'-cyclic phosphodiesterase 3B (Homo sapiens, UniProt Q13370); experiment: Inhibition of human PDE3B by scintillation proximity assay
Sequence of cGMP-inhibited 3',5'-cyclic phosphodiesterase 3B (Q13370 whole entry): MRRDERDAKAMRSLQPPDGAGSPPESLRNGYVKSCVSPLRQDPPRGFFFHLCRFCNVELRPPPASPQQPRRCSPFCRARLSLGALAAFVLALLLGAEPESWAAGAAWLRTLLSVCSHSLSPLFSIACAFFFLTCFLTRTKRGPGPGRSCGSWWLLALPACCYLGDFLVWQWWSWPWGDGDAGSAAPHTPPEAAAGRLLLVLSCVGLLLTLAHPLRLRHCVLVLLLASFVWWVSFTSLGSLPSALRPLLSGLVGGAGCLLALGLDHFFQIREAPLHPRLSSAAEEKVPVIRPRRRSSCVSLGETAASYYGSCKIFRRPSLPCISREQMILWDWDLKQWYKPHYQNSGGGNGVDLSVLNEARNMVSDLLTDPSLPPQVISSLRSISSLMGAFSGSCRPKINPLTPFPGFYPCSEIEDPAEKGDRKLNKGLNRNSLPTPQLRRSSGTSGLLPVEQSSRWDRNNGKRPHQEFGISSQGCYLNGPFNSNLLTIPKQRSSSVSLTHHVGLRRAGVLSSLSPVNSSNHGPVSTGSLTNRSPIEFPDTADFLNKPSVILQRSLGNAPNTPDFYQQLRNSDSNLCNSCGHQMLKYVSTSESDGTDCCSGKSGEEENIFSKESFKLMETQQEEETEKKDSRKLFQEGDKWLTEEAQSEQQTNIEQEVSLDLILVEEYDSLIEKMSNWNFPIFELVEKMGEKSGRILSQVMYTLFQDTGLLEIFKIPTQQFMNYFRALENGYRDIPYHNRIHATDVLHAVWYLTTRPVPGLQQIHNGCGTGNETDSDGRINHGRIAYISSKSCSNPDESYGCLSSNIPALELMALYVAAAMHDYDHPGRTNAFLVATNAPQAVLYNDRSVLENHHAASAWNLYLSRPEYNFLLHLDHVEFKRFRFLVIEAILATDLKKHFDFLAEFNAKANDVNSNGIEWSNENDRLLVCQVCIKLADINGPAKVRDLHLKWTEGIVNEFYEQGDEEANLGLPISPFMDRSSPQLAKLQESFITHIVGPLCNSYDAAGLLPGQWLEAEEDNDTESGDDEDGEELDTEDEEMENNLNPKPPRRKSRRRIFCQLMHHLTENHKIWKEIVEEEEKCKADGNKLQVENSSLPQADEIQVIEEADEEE

[16] = target: 3',5'-cyclic-AMP phosphodiesterase 4D (Homo sapiens, UniProt Q08499); experiment: Inhibition of 6-His-tagged human recombinant PDE4D3 expressed in Sf9 cells by scintillation proximity assay
Sequence of 3',5'-cyclic-AMP phosphodiesterase 4D (Q08499 whole entry): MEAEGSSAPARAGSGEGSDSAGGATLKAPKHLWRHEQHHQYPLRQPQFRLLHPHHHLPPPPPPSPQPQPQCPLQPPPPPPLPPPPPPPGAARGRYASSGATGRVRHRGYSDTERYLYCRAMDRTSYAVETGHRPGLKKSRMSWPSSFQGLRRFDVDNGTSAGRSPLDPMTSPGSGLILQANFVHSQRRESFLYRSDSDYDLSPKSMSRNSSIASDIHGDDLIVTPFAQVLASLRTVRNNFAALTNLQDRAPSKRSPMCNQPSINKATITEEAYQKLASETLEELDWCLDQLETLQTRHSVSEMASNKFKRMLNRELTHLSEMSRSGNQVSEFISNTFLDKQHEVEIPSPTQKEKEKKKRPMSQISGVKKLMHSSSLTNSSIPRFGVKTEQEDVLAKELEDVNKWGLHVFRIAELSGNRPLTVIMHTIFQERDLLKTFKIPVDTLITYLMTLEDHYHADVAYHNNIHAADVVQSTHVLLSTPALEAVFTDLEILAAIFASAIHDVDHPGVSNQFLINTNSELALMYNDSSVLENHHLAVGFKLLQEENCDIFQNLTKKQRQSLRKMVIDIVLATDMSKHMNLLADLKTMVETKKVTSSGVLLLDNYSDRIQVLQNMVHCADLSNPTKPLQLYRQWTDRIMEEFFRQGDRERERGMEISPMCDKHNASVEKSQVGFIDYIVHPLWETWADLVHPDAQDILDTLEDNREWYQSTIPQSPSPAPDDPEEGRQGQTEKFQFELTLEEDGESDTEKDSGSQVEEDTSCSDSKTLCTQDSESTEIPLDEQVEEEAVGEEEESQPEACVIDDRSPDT

[17] = target: cGMP-specific 3',5'-cyclic phosphodiesterase (Homo sapiens, UniProt O76074); experiment: Inhibition of 6-His-tagged human recombinant PDE5A3 expressed in Sf9 cells by scintillation proximity assay
Phosphodiesterase 6 = experiment: Inhibition of human PDE6AB by scintillation proximity assay; assay type: protein assay
[18] = target: High affinity 3',5'-cyclic-AMP phosphodiesterase 7A (Homo sapiens, UniProt Q13946); experiment: Inhibition of 6-His-tagged human recombinant PDE7A1 expressed in Sf9 cells by scintillation proximity assay
[19] = target: High affinity cGMP-specific 3',5'-cyclic phosphodiesterase 9A (Homo sapiens, UniProt O76083); experiment: Inhibition of 6-His-tagged human recombinant PDE9A1 expressed in Sf9 cells by scintillation proximity assay
Sequence of High affinity cGMP-specific 3',5'-cyclic phosphodiesterase 9A (O76083 whole entry): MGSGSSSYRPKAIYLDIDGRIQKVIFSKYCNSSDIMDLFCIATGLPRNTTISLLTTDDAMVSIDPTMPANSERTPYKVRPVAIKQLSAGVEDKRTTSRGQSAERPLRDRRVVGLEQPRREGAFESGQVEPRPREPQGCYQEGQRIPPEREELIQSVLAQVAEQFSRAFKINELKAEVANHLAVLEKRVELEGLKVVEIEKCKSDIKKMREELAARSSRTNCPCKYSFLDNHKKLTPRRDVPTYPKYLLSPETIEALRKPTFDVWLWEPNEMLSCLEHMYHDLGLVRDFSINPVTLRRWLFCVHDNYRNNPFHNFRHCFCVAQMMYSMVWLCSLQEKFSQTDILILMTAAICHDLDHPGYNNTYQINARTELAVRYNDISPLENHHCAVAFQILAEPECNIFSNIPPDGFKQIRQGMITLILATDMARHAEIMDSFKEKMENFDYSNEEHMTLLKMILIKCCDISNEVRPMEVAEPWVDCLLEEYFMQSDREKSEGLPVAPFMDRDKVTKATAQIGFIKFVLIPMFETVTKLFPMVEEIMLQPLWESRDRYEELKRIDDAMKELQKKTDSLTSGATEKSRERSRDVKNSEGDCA

[20] = target: Dual 3',5'-cyclic-AMP and -GMP phosphodiesterase 11A (Homo sapiens, UniProt Q9HCR9); experiment: Inhibition of full length human PDE11A4 expressed in HEK cells by scintillation proximity assay; parameters: species or system HEK293
Sequence of Dual 3',5'-cyclic-AMP and -GMP phosphodiesterase 11A (Q9HCR9 whole entry): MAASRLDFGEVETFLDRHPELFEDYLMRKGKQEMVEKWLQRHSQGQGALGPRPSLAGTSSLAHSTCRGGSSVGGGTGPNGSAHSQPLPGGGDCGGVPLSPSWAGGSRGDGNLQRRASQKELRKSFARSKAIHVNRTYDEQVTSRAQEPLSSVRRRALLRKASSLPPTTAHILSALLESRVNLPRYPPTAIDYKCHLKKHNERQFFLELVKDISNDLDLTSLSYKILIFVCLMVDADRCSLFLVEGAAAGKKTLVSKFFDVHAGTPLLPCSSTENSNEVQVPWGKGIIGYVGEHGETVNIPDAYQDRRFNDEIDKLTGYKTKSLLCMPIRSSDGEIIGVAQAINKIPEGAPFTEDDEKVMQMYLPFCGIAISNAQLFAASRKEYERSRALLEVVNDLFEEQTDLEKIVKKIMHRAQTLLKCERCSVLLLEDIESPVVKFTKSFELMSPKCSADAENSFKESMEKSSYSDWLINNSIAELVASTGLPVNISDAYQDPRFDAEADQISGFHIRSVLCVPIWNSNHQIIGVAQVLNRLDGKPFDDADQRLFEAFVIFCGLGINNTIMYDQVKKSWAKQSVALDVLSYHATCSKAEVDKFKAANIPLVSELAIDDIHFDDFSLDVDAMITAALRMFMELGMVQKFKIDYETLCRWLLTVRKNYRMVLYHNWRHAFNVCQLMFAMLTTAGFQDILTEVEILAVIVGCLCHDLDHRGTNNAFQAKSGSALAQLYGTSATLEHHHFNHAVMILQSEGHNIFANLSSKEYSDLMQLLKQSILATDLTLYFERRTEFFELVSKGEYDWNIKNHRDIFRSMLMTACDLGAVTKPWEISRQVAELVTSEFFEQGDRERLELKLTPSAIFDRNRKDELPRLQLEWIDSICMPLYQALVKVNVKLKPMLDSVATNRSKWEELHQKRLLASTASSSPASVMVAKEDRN

[21] = Drug metabolism in human liver microsomes at 1 uM incubated for 15 mins at 37 degC; assay type: ADME; conditions: read-out: Drug metabolism
Procedure, shortened: (§3)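 Compound at 1 μM incubated 15 min at 37 °C with human or rat liver microsomes; read-out is percent metabolized.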

[22] = Drug metabolism in rat liver microsomes at 1 uM incubated for 15 mins at 37 degC; assay type: ADME; conditions: read-out: Drug metabolism; procedure, shortened: as §3
[23] = Kinetic solubility in pH 7.4 buffer incubated for 4 hrs; assay type: physicochemical; conditions: read-out: Kinetic_solubility
[24] = Dissociation constant, pKa of the compound at 25 degC by potentiometric titration method; assay type: physicochemical
[25] = Drug formulatability in 20% HPbetaCD at pH >3.5 buffer; assay type: physicochemical; conditions: 20% HPbetaCD in buffer at pH >3.5; read-out: Activity
CYP1A2 = target: T1, CYP1A2 (Homo sapiens, UniProt P05177); experiment: Inhibition of CYP1A2 (unknown origin) at 5 uM; assay type: ADME
T1 sequence (P05177 whole entry): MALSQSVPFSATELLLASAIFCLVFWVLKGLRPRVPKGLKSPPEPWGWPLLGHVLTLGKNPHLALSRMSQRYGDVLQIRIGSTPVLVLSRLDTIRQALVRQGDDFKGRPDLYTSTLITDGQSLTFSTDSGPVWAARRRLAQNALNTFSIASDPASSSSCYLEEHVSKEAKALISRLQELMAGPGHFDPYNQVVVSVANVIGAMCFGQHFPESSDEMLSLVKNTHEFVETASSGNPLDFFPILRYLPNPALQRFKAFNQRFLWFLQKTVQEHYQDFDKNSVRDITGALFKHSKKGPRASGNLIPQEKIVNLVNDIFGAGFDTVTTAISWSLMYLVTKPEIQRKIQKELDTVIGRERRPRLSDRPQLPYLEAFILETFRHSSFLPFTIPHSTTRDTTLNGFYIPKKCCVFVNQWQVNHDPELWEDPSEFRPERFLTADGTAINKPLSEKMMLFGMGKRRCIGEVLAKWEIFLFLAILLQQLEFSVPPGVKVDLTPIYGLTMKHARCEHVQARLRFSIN

CYP2C9 = CYP2C9 (Homo sapiens, UniProt P11712); experiment: Inhibition of CYP2C9 (unknown origin) at 5 uM; assay type: ADME
CYP2D6 = CYP2D6 (Homo sapiens, UniProt P10635); experiment: Inhibition of CYP2D6 (unknown origin) at 5 uM; assay type: ADME
Sequence of CYP2D6 (P10635 whole entry): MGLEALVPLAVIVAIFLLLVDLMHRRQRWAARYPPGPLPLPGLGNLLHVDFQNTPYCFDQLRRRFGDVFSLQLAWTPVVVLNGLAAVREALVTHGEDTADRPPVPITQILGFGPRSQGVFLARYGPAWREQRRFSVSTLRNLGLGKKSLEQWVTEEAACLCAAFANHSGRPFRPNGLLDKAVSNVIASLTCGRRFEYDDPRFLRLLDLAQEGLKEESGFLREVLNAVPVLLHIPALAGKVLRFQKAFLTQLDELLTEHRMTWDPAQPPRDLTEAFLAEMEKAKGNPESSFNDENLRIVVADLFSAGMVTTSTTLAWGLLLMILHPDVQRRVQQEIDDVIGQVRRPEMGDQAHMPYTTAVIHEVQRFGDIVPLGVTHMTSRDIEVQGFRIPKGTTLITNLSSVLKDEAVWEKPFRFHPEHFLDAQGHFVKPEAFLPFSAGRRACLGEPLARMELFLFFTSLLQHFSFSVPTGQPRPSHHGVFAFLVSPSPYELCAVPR

CYP2C19 = CYP2C19 (Homo sapiens, UniProt P33261); experiment: Inhibition of CYP2C19 (unknown origin) at 5 uM; assay type: ADME
CYP3A4 = CYP3A4 (Homo sapiens, UniProt P08684); experiment: Inhibition of CYP3A4 (unknown origin) at 5 uM; assay type: ADME
Sequence of CYP3A4 (P08684 whole entry): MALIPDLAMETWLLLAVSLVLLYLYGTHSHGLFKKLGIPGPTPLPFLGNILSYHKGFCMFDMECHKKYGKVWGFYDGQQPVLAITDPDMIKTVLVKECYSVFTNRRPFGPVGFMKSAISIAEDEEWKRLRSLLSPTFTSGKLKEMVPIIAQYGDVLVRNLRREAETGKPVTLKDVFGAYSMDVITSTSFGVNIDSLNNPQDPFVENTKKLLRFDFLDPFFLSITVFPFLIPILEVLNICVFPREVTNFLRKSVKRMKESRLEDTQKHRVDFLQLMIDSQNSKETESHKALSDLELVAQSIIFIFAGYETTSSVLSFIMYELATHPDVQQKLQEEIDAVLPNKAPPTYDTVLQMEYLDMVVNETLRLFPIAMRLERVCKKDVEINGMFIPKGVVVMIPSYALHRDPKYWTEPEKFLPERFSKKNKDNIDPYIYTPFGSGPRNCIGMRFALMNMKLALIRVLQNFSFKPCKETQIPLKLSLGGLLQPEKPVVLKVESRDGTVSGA

Salmonella typhimurium = experiment: Genotoxicity in Salmonella typhimurium at 125 ug/ml by AMES-2 test; assay type: toxicity, organism-based; conditions: salmonella enterica subsp. enterica serovar typhimurium
Procedure, shortened: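 Colorimetric AMESII bacterial mutagenicity kit, adapted; compound tested at 125 μg/mL.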

[26] = Initial plasma concentration in Sprague-Dawley rat at 2.5 mg/kg, iv; assay type: ADME, organism-based; parameters: dose 2.5 mg/kg, route intravenous; procedure, shortened: as §1
[27] = Half life in Sprague-Dawley rat at 2.5 mg/kg, iv; assay type: ADME, organism-based; parameters: dose 2.5 mg/kg, route intravenous; conditions: in vivo; procedure, shortened: as §1
[28] = Apparent volume of distribution in Sprague-Dawley rat at 2.5 mg/kg, iv; assay type: ADME, organism-based; parameters: dose 2.5 mg/kg, route intravenous; conditions: in vivo, read-out: Vz; procedure, shortened: as §1
[29] = Volume of distribution at steady state in Sprague-Dawley rat at 2.5 mg/kg, iv; assay type: ADME, organism-based; parameters: dose 2.5 mg/kg, route intravenous; conditions: in vivo, read-out: Vdss; procedure, shortened: as §1
Rattus norvegicus [30] = experiment: In vivo PDE2 occupancy in Wistar rat assessed as inhibition of specific binding of [3H]-4-((1-(5-butoxypyridin-3-yl)-4-methyl-[1,2,4]triazolo[4,3-a]quinoxalin-8-yl)methyl)morpholine radiotracer and pre-treated with 2.5 mg/kg, sc PDE10 inhibitor MP10
[31] = target: T2, cAMP and cAMP-inhibited cGMP 3',5'-cyclic phosphodiesterase 10A (Rattus norvegicus, UniProt Q9QYJ6); experiment: Inhibition of 6-His-tagged rat recombinant PDE10A expressed in Sf9 cells using [3H]cAMP incubated for 60 mins by scintillation proximity assay
T2 sequence (Q9QYJ6 whole entry): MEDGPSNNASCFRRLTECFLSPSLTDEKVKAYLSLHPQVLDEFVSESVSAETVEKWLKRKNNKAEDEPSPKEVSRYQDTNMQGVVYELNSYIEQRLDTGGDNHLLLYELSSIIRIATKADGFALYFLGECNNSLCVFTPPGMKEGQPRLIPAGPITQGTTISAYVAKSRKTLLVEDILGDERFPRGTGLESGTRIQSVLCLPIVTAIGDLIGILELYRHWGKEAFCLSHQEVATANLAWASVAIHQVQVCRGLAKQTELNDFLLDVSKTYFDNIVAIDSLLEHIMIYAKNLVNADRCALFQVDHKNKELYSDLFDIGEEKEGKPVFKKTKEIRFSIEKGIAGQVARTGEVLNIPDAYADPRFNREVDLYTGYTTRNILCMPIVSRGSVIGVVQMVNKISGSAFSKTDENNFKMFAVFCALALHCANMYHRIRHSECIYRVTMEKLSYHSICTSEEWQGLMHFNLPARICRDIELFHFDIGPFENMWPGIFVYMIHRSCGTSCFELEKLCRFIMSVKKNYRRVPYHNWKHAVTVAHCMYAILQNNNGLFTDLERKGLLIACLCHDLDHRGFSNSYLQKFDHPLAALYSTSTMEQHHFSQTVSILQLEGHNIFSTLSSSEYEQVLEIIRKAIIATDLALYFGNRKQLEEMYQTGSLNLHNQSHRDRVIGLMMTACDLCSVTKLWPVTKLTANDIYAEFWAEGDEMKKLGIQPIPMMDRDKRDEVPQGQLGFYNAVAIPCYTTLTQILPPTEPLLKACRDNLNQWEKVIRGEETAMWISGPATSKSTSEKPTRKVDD

Rattus norvegicus [32] = experiment: In vivo PDE2 occupancy in Wistar rat assessed as inhibition of specific binding of [3H]-4-((1-(5-butoxypyridin-3-yl)-4-methyl-[1,2,4]triazolo[4,3-a]quinoxalin-8-yl)methyl)morpholine radiotracer and pre-treated with 2.5 mg/kg, sc PDE10 inhibitor MP10; assay type: functional; conditions: route subcutaneous
Rattus norvegicus [33] = experiment: In vivo PDE2 occupancy in Wistar rat assessed as inhibition of specific binding of [3H]-4-((1-(5-butoxypyridin-3-yl)-4-methyl-[1,2,4]triazolo[4,3-a]quinoxalin-8-yl)methyl)morpholine radiotracer up to 10 mg/kg, po and pre-treated with 2.5 mg/kg, sc PDE10 inhibitor MP10; assay type: functional, organism-based

IC50 [31]: 6.03 µM
metabolised at 0.25 h, 1 µM [21]: 57%
metabolised at 0.25 h, 1 µM [22]: 98%
SMILES: Cc1nc2ccncc2n2c(-c3cc(COC(C)C)ccc3Cl)nnc12

fraction unbound at 5 h [8]: 0.1
concentration at 1 h [9]: 370 ng/g
Kp at 1 h [10]: 1.1
metabolised at 0.25 h, 1 µM [21]: 12%
metabolised at 0.25 h, 1 µM [22]: 77%
SMILES: Cc1nc2ccncc2n2c(-c3cc(COCC(F)(F)F)ccc3Cl)nnc12
ED50 (Rattus norvegicus [32]): 3.6 mg/kg
Activity (Rattus norvegicus [33]): inactive

fraction unbound at 5 h [8]: 0.1
concentration at 1 h [9]: 895 ng/g
Kp at 1 h [10]: 0.98
IC50 [31]: 3.89 µM
metabolised at 0.25 h, 1 µM [21]: 78%
metabolised at 0.25 h, 1 µM [22]: 98%
SMILES: CCCOCc1ccc(Cl)c(-c2nnc3c(C)nc4ccncc4n23)c1

Further lines, the compound ahead of its results:

SMILES: Cc1nc2ccncc2n2c(-c3ccccc3Cl)nnc12
clearance [1]: 38.7 mL/min/kg
AUC(0-inf) [2]: 1040 ng·h/mL
Cmax [3]: 997 ng/mL
Tmax [4]: 1.17 h
half-life [5]: 2.36 h
AUC(0-inf) [6]: 4230 ng·h/mL
bioavailability [7]: 100%
fraction unbound at 5 h [8]: > 0.3
concentration at 1 h [9]: 2730 ng/g
Kp at 1 h [10]: 0.65
solubility [11]: > 1000 µM
solubility [12]: 4000 µg/mL (≈ 13.5 mM)
pKa [13]: 2.7
IC50 [14]: > 10 µM
IC50 [15]: > 10 µM
IC50 [16]: 5.89 µM
IC50 [17]: > 10 µM
IC50 (Phosphodiesterase 6): > 10 µM
IC50 [18]: > 10 µM
IC50 [19]: > 10 µM
IC50 [20]: 6.92 µM
metabolised at 0.25 h, 1 µM [21]: 7%
metabolised at 0.25 h, 1 µM [22]: 13%
solubility kinetic at 4 h [23]: > 1000 µM
pKa [24]: 2.7
solubility [25]: 4000 µg/mL (≈ 13.5 mM)
inhibition at 5 µM (CYP1A2): < 50%
inhibition at 5 µM (CYP2C9): < 50%
inhibition at 5 µM (CYP2D6): < 50%
inhibition at 5 µM (CYP2C19): < 50%
inhibition at 5 µM (CYP3A4): < 50%
Activity (Salmonella typhimurium): Non-toxic
C0 [26]: 3020 ng/mL
half-life [27]: 0.47 h
Vd [28]: 1.61 L/kg
Vd [29]: 1.02 L/kg
ED50 (Rattus norvegicus [30]): 21 mg/kg

SMILES: Cc1nc2ccncc2n2c(-c3cc(N4CCOCC4)ccc3Cl)nnc12
IC50 [31]: > 10 µM
metabolised at 0.25 h, 1 µM [21]: 14%
metabolised at 0.25 h, 1 µM [22]: 53%
